# rCAG RNA binder: molecules binding r(CAG) RNA repeats. r(CAG) RNA repeat, TO-PRO-1 dye displacement fluorescence. 370,000 tested, 1.3% active. inhibition, % at 3 µM;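 active means inhibition above the plate cutoff, the mean of all test compounds on that plate plus 3 SD, cut at about 35% in these data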;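 further: 0% = DMSO alone and 100% = 100 µM mitoxantrone as full dye displacement; higher means more dye released from RNA so lower well fluorescence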
# NadD inh: NadD (S. aureus) enzyme inhibition; purified NadD enzyme, colorimetric absorbance read-out; inhibition, % at 20 µM; 360,000 tested, 0.78% active; in the data active means inhibition above about 26%
# core dimer inh: HCV core protein dimerization inhibition. TR-FRET GST/Flag-core106 dimerization, 1536-well. 300,000 tested, 0.33% active. inhibition, % at 5 µM;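 active means inhibition above the mean of all tested compounds plus 3 SD, set per screening campaign, cut at about 45% in these data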
#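 Test system: GST/Flag-tagged HCV core106 proteins; Medium: KF-containing HEPES buffer, pH 7.45, DTT, CHAPS, BSA; Times: compound-protein-antibody incubation 4 h at 22.5 °C; Detection: TR-FRET 671 and 617 nm emission; Benchmarks: wells lacking GST-core106 and wells with excess unlabelled core106.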
# ABHD5-PLIN5 inh: blocks binding of human ABHD5 to perilipin-5. Q00G26+Q8WTS1. Split G. princeps luciferase complementation, luminescence, 4 h. inhibition, % at 4 µM. 360,000 tested, 0.78% active;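 active means inhibition above the mean inhibition across every tested compound plus 3 SD, cut at about 22% in these data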;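 further: 0% = DMSO only wells and the 100% control is not disclosed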
# ABHD5 PLIN5 conf: confirmation of human ABHD5-PLIN5 interaction inhibitors. shares compounds with ABHD5-PLIN5 inh. biochemical ABHD5-PLIN5 interaction, luminescence. inhibition, % at 4 µM. 2,200 tested, 67% active; in the data active means inhibition above about 23%;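 further: 0% = DMSO vehicle wells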
# HNF4 counter: HNF4 split-luciferase signal hit, counter-screen. HNF4 dimerization, luminescence, biochemical. shares compounds with ABHD5-PLIN5 inh. inhibition, % at 4 µM. 2,200 tested, 77% active;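 active means mean inhibition across replicate wells exceeding the computed hit threshold, cut at about 13% in these data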;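 further: light from luciferase halves that rejoin when HNF4 fusion proteins dimerize; 0% = DMSO only wells and the 100% control is not given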
# Target sequence (P41235 whole entry, looked up, the tested form may be a part): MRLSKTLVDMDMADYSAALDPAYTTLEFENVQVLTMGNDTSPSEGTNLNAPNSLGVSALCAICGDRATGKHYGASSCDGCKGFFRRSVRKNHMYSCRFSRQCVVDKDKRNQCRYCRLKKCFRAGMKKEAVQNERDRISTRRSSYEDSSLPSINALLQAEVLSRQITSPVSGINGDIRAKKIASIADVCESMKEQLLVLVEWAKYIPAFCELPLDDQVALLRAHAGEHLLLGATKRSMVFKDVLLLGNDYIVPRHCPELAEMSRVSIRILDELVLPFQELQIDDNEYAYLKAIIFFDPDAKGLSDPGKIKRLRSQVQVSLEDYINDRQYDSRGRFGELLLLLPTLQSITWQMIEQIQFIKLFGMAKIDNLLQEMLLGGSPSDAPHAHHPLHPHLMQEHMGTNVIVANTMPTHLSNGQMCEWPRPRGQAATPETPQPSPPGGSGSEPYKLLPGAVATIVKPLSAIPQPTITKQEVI
# The depositor's hits bear a star; / = no result shown; ! = a repeat was not active. The list is not random: actives were taken first. Their share in the collection is about 2.6%.
SMILES,rCAG RNA binder,NadD inh,core dimer inh,ABHD5-PLIN5 inh,ABHD5 PLIN5 conf,HNF4 counter
Cc1cc(=O)[nH]c(SCC(=O)Nc2ccc(Cl)cc2)n1,1,/,/,/,/,/
Cc1cccn2c(=O)c3cc(C(=O)NCCc4ccccc4)c(=N)n(Cc4ccco4)c3nc12,12,9,22,26*,6,17*
Nc1cc(C(=O)O)c(N)c2c1C(=O)c1ccccc1C2=O,/,-1,-127,1,/,/
NC(N)=NS(=O)(=O)c1ccc(NC(=S)NC(=O)c2ccncc2)cc1,4,4,2,0,/,/
COc1ccc(NC(=O)/C(Cl)=C(/Cl)S(=O)Cc2ccccc2)cn1 (centres undefined),-2,-2,11,95*,97*,103*
O=C(NCC1CCN(C(=O)C(=O)c2cccs2)CC1)c1ccc2c(c1)OCO2,2,/,/,/,/,/
OC(c1ccccc1)(c1ccccc1)C1CCN(CCCOc2ccncc2)CC1,1,/,/,/,/,/
CCCCCCCCN1CCS(=O)(=O)N(Cc2ccc(Cl)cc2)C(C(=O)OC)C1 (centres undefined),1,/,/,/,/,/
O=C(O)CCC(=O)Nc1ccc(S(=O)(=O)Nc2nccs2)cc1,5,-1,6,1,/,/
N#CC1=C(N)Oc2c(ccc3cccnc23)C1c1ccccc1 (centres undefined),2,8,7,4,/,/
COc1ccc2oc(=O)c(C(=O)NCc3ccco3)cc2c1,3,2,-1,34*,6,9
CCc1ccc(Nc2nnc(SC(C)C(=O)NC3CC3)s2)cc1 (centres undefined),7,-1,/,78*,5,0
CCc1noc(C)c1C(=O)N(CC)CC(=O)NCc1ccc(F)cc1,0,-9,/,-8,/,/
COCCN(C(=O)COC(=O)C1CC(=O)N(c2ccc(C)cc2)C1)c1c(N)n(Cc2ccccc2)c(=O)[nH]c1=O (centres undefined),1,-1,/,-2,/,/
O=C1/C(=C\c2ccccc2)CN(C(=O)CCN2CCCCC2)C/C1=C/c1ccccc1,0,3,/,98*,103*,108*
COc1cc2cc(/C=C/C(=O)c3ccco3)c(Cl)nc2cc1OC,9,6,8,38*,90*,82*
O=C(NCCc1ccccc1)OCc1cn(Cc2ccc(F)cc2F)nn1,-2,/,/,/,/,/
CCCCNC(=O)C[C@@H]1C[C@@]2(C(=O)OCC)CCCC=C2N(CCC2=CCCCC2)C1=O,0,/,/,5,/,/
CCOC(=O)[C@]12CCCC=C1N(CCc1ccc(OC)c(OC)c1)C(=O)[C@H](CC(=O)NCCCCc1ccccc1)C2,5,/,/,3,/,/
C/C=C/C=C/C(=O)N1C[C@H](C)N(C)C[C@H]1C,1,/,/,/,/,/
O=C(Nc1ccc2c(c1)OCO2)OC1CC2CC1[C@H]1CCCCN1[C@H]2Cc1ccccc1 (some centres undefined),1,/,/,/,/,/
CC[C@@H]1C=C(C(=O)O)[C@H](c2ccc(F)cc2)N1S(=O)(=O)c1ccc(C)cc1,3,-4,/,-5,/,/
Cc1cc(C(=O)NNC(=O)/C=C/c2ccco2)c(C)o1,26,2,/,42*,66*,49*
O=C(CSc1ccc(-c2ccco2)nn1)NCc1ccc(F)cc1,2,4,3,7,/,/
CC(C)C[C@H]1CNC(=S)N1C[C@H]1CCCN1C[C@H](Cc1ccc(O)cc1)N1C[C@H](Cc2ccc(O)cc2)N(CCc2ccccc2)C1=S,17,22,/,23*,8,2
SMILES,rCAG RNA binder,NadD inh,core dimer inh,ABHD5-PLIN5 inh,ABHD5 PLIN5 conf,HNF4 counter
O=c1[nH]c(/C=C/c2ccc([N+](=O)[O-])cc2)c([N+](=O)[O-])c(=O)[nH]1,14,-2,/,50*,85*,79*
O=C1/C(=C/c2ccncc2)CCC/C1=C\c1ccncc1,-2,-3,/,99*,104*,109*
O=C(Nc1ccccc1F)c1csc(COCCO)n1,1,1,/,4,/,/
CC(=O)c1ccc(N2CCN(S(=O)(=O)c3ccc4c(c3)C(Cl)(Cl)C(=O)N4)CC2)cc1,20,22,/,31*,56*,51*
O=C1/C(=C\c2ccncc2)CCc2ccccc21,-5,-1,6,32*,63*,60*
Cc1ccc(NC(=O)c2cc(N3C(=O)C=CC3=O)ccc2N2CCOCC2)cc1,6,3,/,29*,51*,98*
COC1C(=O)CCC2(CO2)C1(O)C1(C)OC1CC=C(C)C (centres undefined),-2,-2,/,-1,/,/
O=C(N/N=C/C(Br)=C/c1ccccc1)C(O)c1ccccc1 (centres undefined),4,-2,0,25*,3,34*
CCOc1ccc(Cl)cc1-c1cc(C(=O)NCc2cc(C(F)(F)F)cc(C(F)(F)F)c2)[nH]n1,-2,0,/,11,/,/
CC(C)C[C@H]1COc2ccc(Cl)cc2S(=O)(=O)N1C[C@H](NC(=O)OC(C)(C)C)C(C)C,3,/,/,/,/,/
CCc1cc2c(=O)n(Cc3ccco3)c(SCC(=O)NCC3CCCO3)nc2s1 (centres undefined),-5,-4,-4,8,/,/
CCc1ccccc1NC(=O)c1cc(C)nn1-c1ccccc1,-1,/,/,/,/,/
Cc1nc2ccc(NC(=O)c3cc(Cl)ccc3F)cc2c(=O)[nH]1,1,/,/,/,/,/
CCOC(=O)c1cc2c(=O)n3ccccc3nc2n(Cc2ccc(Cl)cc2)c1=N,1,-3,/,-1,/,/
CCOC(=O)C(NC(=O)c1ccccc1Cl)(Nc1sc2c(c1C(N)=O)CCC2)C(F)(F)F (centres undefined),4,5,/,24*,23*,27*
CCCN1C(=O)S/C(=C/c2ccc(N3CCOCC3)o2)C1=O,-12,6,-22,83*,32*,93*
CCCCOc1ccc(C(=O)NC2CCCCN(Cc3ccccc3C)C2=O)cc1 (centres undefined),-1,/,/,/,/,/
Cc1nc(CNC(=O)CC2C(=O)NCCN2Cc2ccoc2)nc2c1CCCC2 (centres undefined),0,3,1,34*,45*,34*
Cc1ccccc1C(=O)Nc1sc2c(c1C(=O)O)CCC2,6,-5,1,-2,/,/
CN(C)CCNC(=O)c1ccc(COc2ccc(Cl)cc2Cl)cc1,0,-8,-5,27*,15,2
O=C(/C=C/c1ccc([N+](=O)[O-])cc1)c1cccnc1,-1,0,-5,30*,83*,93*
C#CCN1CCc2onc(-c3ccccc3OC)c2C1=O,0,-6,/,8,/,/
COc1ccc(NC(=O)c2cc(NC(=O)C3CCCCC3C(=O)O)ccc2N2CCOCC2)cc1 (centres undefined),13,7,-4,24*,5,2
COC(=O)[C@]12CCCCC=C1N(Cc1ccccc1)C(=O)[C@H](CC(=O)N1CCOCC1)C2,1,-3,/,-6,/,/
CC(=O)C(C(C)=O)C1(O)C(=O)c2ccccc2C1=O,-4,5,-27,41*,4,11
CCOC(=O)CS(=O)(=O)c1nc(-c2ccccc2)cc(C(F)(F)F)n1,-4,-5,0,67*,76*,107*
Cc1cc(NC(=O)CCCS(=O)(=O)c2nc(-c3cccs3)cc(C(F)(F)F)n2)no1,-2,7,4,47*,74*,100*
O=C(O)/C=C/C(=O)c1ccc2c(c1)CCc1ccccc1-2,20,-3,14,95*,104*,110*
